From PubChem BioAssay
Sampled rows, rich in hits. Any-hit rate of the full collection: about 2%.
EBI2 block: EBI2 receptor antagonists, beta-arrestin recruitment, primary screen, cell-based, luminescence, 7a,25-OHC stimulation, uHTS. AID 651636, 2012. inhibition, % at 5 µM. G-protein coupled receptor 183 (Homo sapiens), P32249. 7a,25-OHC stimulated. 360,000 compounds, 0.81% hits; in the data active = inhibition above about 38%;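 also: enzyme fragment complementation signal reports receptor beta-arrestin coupling in cells; 0% = agonist plus DMSO wells and 100% = wells without agonist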
Target sequence (P32249 whole entry, looked up, the tested form may be a part): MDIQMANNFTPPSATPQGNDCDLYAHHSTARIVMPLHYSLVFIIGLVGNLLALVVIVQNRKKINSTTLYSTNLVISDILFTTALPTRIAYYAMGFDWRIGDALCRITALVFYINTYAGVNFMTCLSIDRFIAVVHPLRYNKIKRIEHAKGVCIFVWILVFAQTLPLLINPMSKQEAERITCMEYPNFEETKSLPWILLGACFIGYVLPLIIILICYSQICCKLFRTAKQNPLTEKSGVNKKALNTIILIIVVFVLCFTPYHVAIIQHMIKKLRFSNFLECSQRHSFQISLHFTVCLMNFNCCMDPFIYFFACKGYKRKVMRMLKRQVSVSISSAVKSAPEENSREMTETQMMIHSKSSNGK
APJ antag: antagonists of human apelin receptor APJ, primary screen, CHO-K1 cells, beta-arrestin complementation, luminescence; P35414; 330,000 compounds, 0.32% hits; inhibition, % at 20 µM;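 active = inhibition above about 40% at 20 µM, limit read from the data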;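 also: cells challenged with 10 nM apelin-13 agonist together with compound; plate controls were apelin-13 plus DMSO wells for no effect and DMSO wells lacking apelin-13 for full effect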
GAA850 FXN act: FXN promoter activators, primary screen, cell-based, luciferase luminescence, HEK293 lucGAA850; activation, % at 6 µM; 360,000 compounds, 0.56% hits; AID 540364, 2011; HEK293 lucGAA850 FXN promoter luciferase reporter, 24 h; percent of 10 µM SAHA response;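 active = activation above the average of all compounds screened plus 3 SD, cutoff fixed separately per campaign, cut at about 7.5% in these data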;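 also: 0% = DMSO wells and 100% = 10 µM SAHA wells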
CCR6 antag: CCR6 receptor antagonists, primary screen, cell-based, CHO-K1, luminescence, beta-arrestin, uHTS; inhibition, % at 20 µM; 340,000 compounds, 0.49% hits; AID 493098, 2011; CHO-K1 CCR6 PathHunter beta-arrestin, CCL20-stimulated;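 active = compounds whose inhibition of the agonist-driven luminescence signal at 20 µM reaches about 50%, limit read from the data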;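 also: cells stimulated with CCL20 at 14 nM final; plate controls were DMSO with CCL20 for no effect and DMSO without agonist for full effect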
APJ agonist: agonists of human apelin receptor APJ, primary screen, CHO-K1 cells, PathHunter beta-arrestin, luminescence; P35414; 0% DMSO wells, 100% apelin; activation, % at 20 µM; 330,000 compounds, 0.11% hits;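 active = activation more than six SD over the plate average, tested at 20 µM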;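 also: 0% = DMSO alone and 100% = apelin-13 at 10 nM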
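Test system: CHO-K1 APJ beta-arrestin complementation cell line | Compound: Single test compound dose, 20 µM final, 1% DMSO | Incubation: Compound 90 min 25 °C, reagent 1 h | Measured by: beta-gal luminescence | Read-out basis: APJ–arrestin association signal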
CXCR6 block: CXCR6 receptor inhibitors, primary screen, cell-based, beta-arrestin, luminescence, CHO-K1 PathHunter, 1536-well; C-X-C chemokine receptor type 6 (Homo sapiens), O00574; 360,000 compounds, 0.36% hits; inhibition, % at 20 µM; in the data active = inhibition above about 34%, passing the limit was not always enough;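 also: antagonist mode with CXCL16 agonist at 10 nM final; 0% = 10 nM CXCL16 with DMSO and 100% = unstimulated wells without agonist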
EBI2 conf: EBI2 antagonist hit retest, beta-arrestin, confirmation, cell-based, single concentration, luminescence, 7a,25-OHC stimulation. shares compounds with EBI2 block. 7a,25-OHC antagonism. inhibition, % at 5 µM. AID 651997, 2013. 2,400 compounds, 29% hits;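 active = inhibition of at least 50%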
EBI2 agonist: EBI2 agonist activity of antagonist hits, confirmation, counter-screen for EBI2 antagonist project, cell-based, single concentration, agonist mode, luminescence. shares compounds with EBI2 block. activation, % at 5 µM. 2,400 tested, under 10 active. EBI2-expressing cells, 60 min; 0% vehicle, 100% 7α,25-dihydroxycholesterol control;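 active = activation of at least 50%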
bGal counter: E. coli beta-galactosidase enzyme inhibition, confirmation, counter-screen for EBI2 antagonist project, biochemical, luminescence, single concentration | purified beta-galactosidase, luminescent Galacton Star, 15 min | AID 652176, 2013 | inhibition, % at 5 µM | shares compounds with EBI2 block | 2,400 compounds, 1% hits;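 active = replicate-average signal at least 3 plate SD below neutral wells, shown as high inhibition, flagging enzyme-inhibiting false positives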;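 also: 0% = DMSO wells with enzyme and 100% = wells lacking enzyme; higher means stronger loss of beta-gal luminescence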
* marks the source's active call; other numbers are inactive results; · = no result shown; ! = a repeat was not active.

SMILES	EBI2 block	APJ antag	GAA850 FXN act	CCR6 antag	APJ agonist	CXCR6 block	EBI2 conf	EBI2 agonist	bGal counter
COc1ccc(-c2cn(Cc3ccc(C(N)=O)cc3)c(-c3ccc(Cl)nc3)n2)cc1	3	-5	2	1	-3	-8	·	·	·
C[C@@H]1CN([C@H](C)CO)S(=O)(=O)c2ccc(C#Cc3ccccc3F)cc2O[C@@H]1CN(C)C(=O)Cc1ccccc1	72*	·	-2	·	·	5	79*	-1	-7
CCCCNC(=O)N(O)C1N(/N=C/c2ccco2)C(=S)SC1(C)C (centres undefined)	-2	-1	0	-8	-2	-1	·	·	·
CCN(c1ccc(NC(=O)COC(=O)c2ccc(C)s2)cc1)C(C)C	50*	0	0	3	1	4	34	0	7
CC(=O)Nc1ccc(S(=O)(=O)N2CCC(c3nnc(-c4ccc(C)cc4)o3)CC2)cc1	22	13	-1	4	-2	3	·	·	·
COc1ccc2oc(C(=O)N3CCN(C(c4ccccc4)c4ccccc4)CC3)c(C)c2c1	92*	10	-1	20	-1	5	68*	3	8
CCOC(=O)C1=CC[C@@H](c2cc(OC)c(OC)c(OC)c2)N(S(=O)(=O)c2ccc(C)cc2)[C@H]1C(=O)OCC	11	6	-2	-1	-2	5	·	·	·
Cc1oc2c(c1C(=O)c1ccc(Cl)cc1)C(=O)C(=O)c1ccccc1-2	-9	·	-2	43	·	25	·	·	·
CCOC(=O)C1CN(S(=O)(=O)c2ccc(C)cc2)CCN1S(=O)(=O)c1ccc(C)cc1 (centres undefined)	44*	-7	-1	13	3	-3	8	-1	-13
CC(=O)c1ccc(S(=O)(=O)N2CCN(C(=O)CSc3ccc(C)c(C)c3)CC2)cc1	70*	-24	0	3	0	-12	31	-1	-10
CCOC(=O)CC(=O)CSc1nc2c(c(-c3cccs3)c1C#N)CCC2	8	20	0	23	-3	-7	·	·	·
CCN(CC(=O)NCc1ccc(F)cc1)C(=O)c1cccc(S(=O)(=O)N(C)c2ccc(OC)cc2)c1	1	·	1	9	·	-3	·	·	·
COc1cc(C(=O)NCCOc2cc(C)ccc2C(C)C)cc(OC)c1OC	-5	6	-1	16	-4	-11	·	·	·
C=CCN1C(=O)/C(=C2/Sc3ccccc3N2CC)SC1=S	-8	15	0	0	-3	-12	·	·	·
CN(C)N=Nc1ccc(-c2cn(Cc3ccccc3)cn2)cc1	45*	-27	4	-14	0	1	39	1	0
CCOC(=O)C1CCN(C(=O)c2cc3c(C)cc(C)cc3[nH]2)CC1	46*	0	0	8	-3	-4	31	1	5
COc1ccc(-c2cnc(N)nc2-c2ccc(OC)cc2O)cc1	81*	-9	2	2	0	-6	44	0	-9
COc1cc(CN2CCN(C(=O)c3ccc(-c4ccccc4)cc3)CC2)cc(OC)c1OC	48*	-4	2	8	-3	10	32	0	8
Cc1ccc(CNC(=O)N2CCN(S(=O)(=O)c3ccccc3)CC2)cc1	56*	-16	0	14	-3	6	49	3	-3
CCN1CCN(c2ccc(S(=O)(=O)N3CCOCC3)cc2NC(=O)/C=C/c2ccc(C)cc2)CC1	94*	16	-3	17	-5	10	91*	1	4
CCCOc1ccc(C(=O)N2CCN(c3ccc(N)cc3Cl)CC2)cc1	70*	-7	-1	-8	-3	-3	52*	-2	-3
O=C(Nc1ccccc1-c1ccccc1)c1ccc(Cl)c([N+](=O)[O-])c1	53*	7	1	22	-1	-12	38	0	-1
Cc1ccc2c(=O)n3c(nc2c1)C(C)NC(=O)c1cccnc1-3 (centres undefined)	-3	·	-2	·	·	-2	·	·	·
CCc1nc2ccc(C(=O)Nc3cc(-c4ccccc4)ccc3OC)cn2c1N(C)C(=O)c1cccc(OC)c1	43*	·	-7	·	·	11	16	-1	-14
CCOC(=O)c1ccc(S(=O)(=O)N2CCN(C/C=C/c3ccccc3)CC2)cc1	14	8	-2	20	-1	3	·	·	·
SMILES	EBI2 block	APJ antag	GAA850 FXN act	CCR6 antag	APJ agonist	CXCR6 block	EBI2 conf	EBI2 agonist	bGal counter
Cc1ccc(CNC(=O)CCn2cc(-c3ccc(C)cc3)nc2CCN)cc1	-1	7	1	13	-7	-5	·	·	·
CN1OC[C@@H]2CN[C@H](c3cccc(Oc4ccccc4)c3)C[C@@H]21	-1	·	1	·	·	1	·	·	·
CCOC(=O)C1=CCN(S(=O)(=O)c2ccccc2Cl)C1c1cccc(Br)c1 (centres undefined)	56*	·	·	·	·	3	20	0	5
COc1ccccc1N1CCN(C(=O)c2cc3cc(Cl)ccc3[nH]2)CC1	89*	-12	1	-12	2	-8	73*	0	-10
CC1CCc2ccccc2N1CC(=O)Nc1cccc(S(=O)(=O)N2CCCC2)c1 (centres undefined)	9	2	-2	18	-5	-1	·	·	·
O=C(NCCc1c[nH]c2ccccc12)C1CCCN(S(=O)(=O)c2ccccc2)C1 (centres undefined)	46*	15	-2	7	-2	-8	40	0	-16
Cc1ccc2cc3c(N)c(C(=O)N4CCOCC4)sc3nc2c1	-12	19	-3	6	-6	0	·	·	·
COc1ccc(-c2ccc(-c3nc4ccc(C)cn4c3NC3CCCCC3)cc2OC)cc1	72*	-11	1	26	9	16	65*!	0	-11
CC(C)CC(=O)n1sc(NC(=O)c2ccccc2)nc1=O	-4	14	-5	1	-2	5	·	·	·
CN(C)c1ccc(-c2ccnc3c2CC(C)(C(=O)Nc2ccc(Cl)c(C(F)(F)F)c2)O3)cc1 (centres undefined)	2	·	-2	·	·	-4	·	·	·
